Measured values reported in publication PMC2871064 (Cancer research, 2010).

Columns and labels:
[1] = Projected human dosimetry extrapolated from cynomolgus monkey scintigraphy; type: in vivo, cynomolgus monkeys
Summary of the method: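 Regions of interest (total body, lung, kidney, thyroid, eye) were drawn on anterior/posterior monkey images at each time point. Uptake was normalised to % total body dose, with the first pre-voiding image set as 100%. Time integrals went into OLINDA/EXM: adult male phantom, 4.8 h bladder voiding interval, unit-density sphere model for eye. The intestine margin is referenced to a 45 Gy limit at 4.7 GBq/70 kg.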

[2] = Monte Carlo simulation of radiation dose to human eye substructures; conditions: human projection
A375 xenografts = experiment: Tissue distribution in mice bearing A375 xenografts; type: in vivo, NCr^nu/nu mice; conditions: A375 xenograft mice; for Tissue distribution: Blood: tail vein
Summary of the method: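 Male athymic NCr nu/nu mice received 0.25 mL of cells (8 × 10⁶/mL in 1:1 D-PBS-glucose-pyruvate/Matrigel) into the right hind flank. Tumours were used at 100–500 mm³ (~21 days). Tail-vein bolus of ~74 KBq tracer in 0.05 mL; n = 5 per time point. Mice were killed by CO₂ at 1, 4 and 24 h. Organs and tumour were weighed wet and gamma-counted; results are %ID/g, mean ± SD.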

[3] = extrapolated from cynomolgus monkeys

Compound: CCN(CC)CCNC(=O)c1cc(I)c(NC(=O)c2ccc(F)cc2)cc1OC [[^131I]MIP-1145, N-(2-diethylamino-ethyl)-4-(4-fluoro-benzamido)-5-iodo-2-methoxy-benzamide]
- Projected human organ radiation absorbed dose: Muscle [1, 3]: 8.80E-02 ± 1.60E-02 mGy/MBq
- Projected human organ radiation absorbed dose: Osteogenic Cells [1, 3]: 1.60E-01 ± 3.30E-02 mGy/MBq
- Projected human organ radiation absorbed dose: Ovaries [1, 3]: 2.00E-01 ± 1.90E-02 mGy/MBq
- Projected human organ radiation absorbed dose: Pancreas [1, 3]: 9.20E-02 ± 1.90E-02 mGy/MBq
- Projected human organ radiation absorbed dose: Red Marrow [1, 3]: 8.70E-02 ± 1.40E-02 mGy/MBq
- Projected human organ radiation absorbed dose: Skin [1, 3]: 6.60E-02 ± 1.40E-02 mGy/MBq
- Projected human organ radiation absorbed dose: Small Intestine [1, 3]: 3.40E-01 ± 1.80E-02 mGy/MBq
- Projected human organ radiation absorbed dose: Spleen [1, 3]: 8.50E-02 ± 1.80E-02 mGy/MBq
- Projected human organ radiation absorbed dose: Stomach Wall [1, 3]: 9.80E-02 ± 1.80E-02 mGy/MBq
- Projected human organ radiation absorbed dose: Testes [1, 3]: 8.60E-02 ± 1.60E-02 mGy/MBq
- Projected human organ radiation absorbed dose: Thymus [1, 3]: 7.80E-02 ± 1.70E-02 mGy/MBq
- Projected human organ radiation absorbed dose: Uterus [1, 3]: 1.50E-01 ± 1.80E-02 mGy/MBq
- Projected human radiation absorbed dose: Total Body [1, 3]: 1.00E-01 ± 1.60E-02 mGy/MBq
- Projected human organ radiation absorbed dose: Adrenals ([1]; extrapolated from cynomolgus monkeys, adult male phantom): 8.50E-02 ± 1.80E-02 mGy/MBq
- Projected human organ radiation absorbed dose: Urinary Bladder Wall ([1]; extrapolated from cynomolgus monkeys, 4.8 hour voiding interval): 6.20E-01 ± 4.10E-02 mGy/MBq
- Projected human organ radiation absorbed dose: LLI Wall ([1]; extrapolated from cynomolgus monkeys, lower large intestine): 2.80E+00 ± 1.80E-02 mGy/MBq
- Projected human organ radiation absorbed dose: ULI Wall ([1]; extrapolated from cynomolgus monkeys, upper large intestine): 1.10E+00 ± 1.50E-02 mGy/MBq
- Projected human organ radiation absorbed dose: Thyroid ([1]; extrapolated from cynomolgus monkeys, without thyroid blockade): 1.80E+01 ± 1.30E+01 mGy/MBq
- Therapeutic dose supported as safe for administration ([1]; human projection, dose-limiting organ lower large intestine): up to 16.2 GBq
- Projected human radiation absorbed dose: all other organs ([1]; organs other than thyroid, large intestine and eyes): 0.064-1.1 mGy/MBq
- Administered activity needed to reach the lens TD5/5 of 10 Gy for cataracts [2]: 7.7 GBq
- Administered activity needed to reach the retina TD5/5 of 45 Gy for retinopathy [2]: 20.8 GBq
- Tissue distribution: Adipose (A375 xenografts; 1 hour): 1.56 ± 0.23 %ID/g
- Tissue distribution: Bone (A375 xenografts; 1 hour): 1.34 ± 0.12 %ID/g
- Tissue distribution: Brain (A375 xenografts; 1 hour): 0.60 ± 0.17 %ID/g
- Tissue distribution: Heart (A375 xenografts; 1 hour): 1.96 ± 0.33 %ID/g
- Tissue distribution: Kidneys (A375 xenografts; 1 hour): 14.26 ± 2.73 %ID/g
- Tissue distribution: Large Intestine (A375 xenografts; 1 hour): 2.69 ± 0.49 %ID/g
- Tissue distribution: Liver (A375 xenografts; 1 hour): 6.79 ± 1.33 %ID/g
- Tissue distribution: Lungs (A375 xenografts; 1 hour): 9.81 ± 0.88 %ID/g
- Tissue distribution: Skeletal Muscle (A375 xenografts; 1 hour): 1.03 ± 0.09 %ID/g
- Tissue distribution: Small Intestine (A375 xenografts; 1 hour): 9.19 ± 3.32 %ID/g
- Tissue distribution: Spleen (A375 xenografts; 1 hour): 4.54 ± 1.34 %ID/g
- Tissue distribution: Stomach (A375 xenografts; 1 hour): 6.22 ± 2.34 %ID/g
- Tissue distribution: Testes (A375 xenografts; 1 hour): 1.58 ± 0.22 %ID/g
- Tissue distribution: Tumor (A375 xenografts; 1 hour): 2.38 ± 0.75 %ID/g
- Tissue distribution: Blood (A375 xenografts; 1 hour post-injection): 0.46 ± 0.05 %ID/g
- Tissue distribution: Adipose (A375 xenografts; 4 hours): 1.10 ± 0.46 %ID/g
- Tissue distribution: Bone (A375 xenografts; 4 hours): 0.74 ± 0.07 %ID/g
- Tissue distribution: Brain (A375 xenografts; 4 hours): 0.16 ± 0.01 %ID/g
- Tissue distribution: Heart (A375 xenografts; 4 hours): 1.04 ± 0.06 %ID/g
- Tissue distribution: Kidneys (A375 xenografts; 4 hours): 8.53 ± 1.20 %ID/g
- Tissue distribution: Large Intestine (A375 xenografts; 4 hours): 13.81 ± 5.14 %ID/g
- Tissue distribution: Liver (A375 xenografts; 4 hours): 4.30 ± 0.45 %ID/g
- Tissue distribution: Lungs (A375 xenografts; 4 hours): 7.24 ± 1.31 %ID/g
- Tissue distribution: Skeletal Muscle (A375 xenografts; 4 hours): 0.58 ± 0.12 %ID/g
- Tissue distribution: Small Intestine (A375 xenografts; 4 hours): 12.44 ± 2.02 %ID/g
- Tissue distribution: Spleen (A375 xenografts; 4 hours): 2.57 ± 0.51 %ID/g
- Tissue distribution: Stomach (A375 xenografts; 4 hours): 4.57 ± 1.77 %ID/g
- Tissue distribution: Testes (A375 xenografts; 4 hours): 0.90 ± 0.13 %ID/g
- Tissue distribution: Tumor (A375 xenografts; 4 hours): 1.19 ± 0.07 %ID/g
- Tissue distribution: Blood (A375 xenografts; 4 hours post-injection): 0.26 ± 0.04 %ID/g
- Tissue distribution: Adipose (A375 xenografts; 24 hours): 0.13 ± 0.12 %ID/g
- Tissue distribution: Bone (A375 xenografts; 24 hours): 0.03 ± 0.02 %ID/g
- Tissue distribution: Brain (A375 xenografts; 24 hours): 0.01 ± 0.00 %ID/g
- Tissue distribution: Heart (A375 xenografts; 24 hours): 0.02 ± 0.02 %ID/g
- Tissue distribution: Kidneys (A375 xenografts; 24 hours): 0.21 ± 0.08 %ID/g
- Tissue distribution: Large Intestine (A375 xenografts; 24 hours): 1.35 ± 0.36 %ID/g
- Tissue distribution: Liver (A375 xenografts; 24 hours): 0.32 ± 0.06 %ID/g
- Tissue distribution: Lungs (A375 xenografts; 24 hours): 0.37 ± 0.15 %ID/g
- Tissue distribution: Skeletal Muscle (A375 xenografts; 24 hours): 0.02 ± 0.01 %ID/g
- Tissue distribution: Small Intestine (A375 xenografts; 24 hours): 0.59 ± 0.24 %ID/g
- Tissue distribution: Spleen (A375 xenografts; 24 hours): 0.15 ± 0.20 %ID/g
- Tissue distribution: Stomach (A375 xenografts; 24 hours): 0.67 ± 0.27 %ID/g
- Tissue distribution: Testes (A375 xenografts; 24 hours): 0.16 ± 0.05 %ID/g
- Tissue distribution: Tumor (A375 xenografts; 24 hours): 0.04 ± 0.02 %ID/g
- Tissue distribution: Blood (A375 xenografts; 24 hours post-injection): 0.04 ± 0.02 %ID/g
